One may read the Ki as a measure of affinity in units of concentration, obtained from inhibition or displacement.

Like-named read-outs stand apart in the source and are kept apart here.

One series deals with PKCα (Mus musculus, UniProt P20444). Put plainly: Competition with [3H]PDBU binding to PKCα. As to conditions: for Ratio Ki crude/Ki pure: relative to unresolved library E/Z mixture. In short, it runs like this: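 Partially purified mouse PKCα; test compound in DMSO competed with [3H]PDBU. Pure compounds ran 6–7 ligand concentrations; ID50 from sigmoidal fit; Ki = ID50/(1+L/Kd). Crude library mixtures (unresolved E/Z) were tested at a single 1 μM, with Ki calculated from that concentration. The ratio compares crude with pure Ki. Triplicates per concentration; ≥3 independent experiments; mean ± SEM.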

The test system of the next series is JB6 cells. Put plainly: Anchorage independent transformation in soft agar. Type of series: cell-based, Balb/C. The conditions noted are these: DAG-lactone 100 ng/mL, 14 days, normalized to TPA 10 ng/mL; L2-C11: both E- and Z-isomers. Summed up: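 JB6 cells (10^4) suspended in 0.33% top agar containing DMSO, TPA (10 ng/mL) or test compound (100 ng/mL), layered over 0.5% bottom agar also containing compound. Anchorage-independent colonies counted after 14 days by automated image analysis; colonies >8 cells scored as transformed. Four independent plates seeded. Mean colony number reported relative to TPA as 100%.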

The subject of a further series is LNCaP cells. The experiment in a line: Apoptosis and radiosensitization in LNCaP cells. It is filed as cell-based, human. As to conditions: 10 and 20 μM, 16 h pretreatment, 24 h post radiation (20 Gy). Summed up: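 LNCaP human prostate cancer cells were grown at 37°C, 5% CO2 in RPMI-1640 with 10% FCS, 2 mM L-glutamine, antibiotics and 10 mM HEPES (pH 7.2). FCS was replaced by 0.2% human albumin 24 h before the experiment. Cells were pretreated 16 h with test compound (10 or 20 μM), then irradiated (20 Gy). They were fixed 24 h later and stained with bis-benzimide. Cells with ≥3 apoptotic bodies were scored apoptotic by fluorescence microscopy. Mean of two experiments ± standard deviation.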

The next series has as its system AP-1. Put plainly: AP-1 luciferase assay. It is filed as cell-based, Balb/C. The conditions noted are these: pure DAG-lactone 100 ng/mL, 18 h, normalized to TPA 10 ng/mL; L2-C11: both E- and Z-isomers.
In the next series the test system is α-secretase. Put plainly: α-Secretase activation, secreted sAPPα by immunoblot densitometry in W4 cells. Type of series: cell-based, rat. As to conditions: crude sample or control, 1 μM.
Series [1] has as its system GFP-tagged PKCα, β, δ and ε. Put plainly: Translocation of GFP-tagged PKC isoforms in CHO cells. It is filed as cell-based, Chinese hamster. As to conditions: living CHO cells, 300 nM, confocal microscopy. In short, it runs like this: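 PKC isoforms were subcloned into a modified pEGFP-N1 plasmid to give GFP-tagged proteins, which were over-expressed in CHO cells. Localization was followed in real time by confocal microscopy before and after ligand treatment, with membrane translocation from cytosol taken as activation.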

For a further series, the system named is MCF-10A cells. The experiment in a line: Cellular motility assay. As to conditions: pure compounds, dose response, total area, 20 h. Type of series: cell-based, human.
Where [2] appears, read: Library 1, pure sample = E-isomer.
The mark [3] stands for this setting: Library 2, pure sample = E-isomer.
Where [4] appears, read: Library 1, pure sample = Z-isomer.

As for `O=C1OC(CO)(COC(=O)c2ccc([N+](=O)[O-])cc2)C/C1=C\c1ccc([N+](=O)[O-])cc1` (centres unmarked) [L1-H8, (E)-{2-(Hydroxymethyl)-4-[(4-nitrophenyl)methylene]-5-oxo-2-2,3-dihydrofuryl}methyl 4-nitrobenzoate], on PKCα (setting [2]), the “Ratio Ki crude/Ki pure” value came out at 5.2. `CCCC(CCC)C(=O)OCC1(CO)C/C(=C\c2ccc(C(F)(F)F)cc2)C(=O)O1` (centres unmarked) [L2-B4, (E)-(2-(Hydroxymethyl)-5-oxo-4-{[4-(trifluoromethyl)phenyl]methylene}-2-2,3-dihydrofuryl)methyl 2-propylpentanoate]: the “Ratio Ki crude/Ki pure” value on PKCα (setting [3]) came out at 5.6. The “transforming activity (anchorage independent colonies)” value (from here on “transforming activity”) with JB6 cells is listed as “minimal transforming properties”. Further, the induction of apoptosis entry with LNCaP cells is given as “induction of apoptosis”. For the same compound, in the series with AP-1, the “AP-1 activation (AP-1 dependent luciferase activity)” value (“AP-1 activation” below) is “very strong AP-1 transcription factor activation”. `CN(C)c1ccc(/C=C2\CC(CO)(COC(=O)c3ccc(N(C)C)cc3)OC2=O)cc1` (centres unmarked) [L1-E5, (E)-(4-{[4-(Dimethylamino)phenyl]methylene}-2-(hydroxymethyl)-5-oxo-2-2,3-dihydrofuryl)methyl 4-(dimethylamino)benzoate]: the “Ratio Ki crude/Ki pure” value at PKCα (setting [2]) was 10.6. The same measure, in the same setting: to `COc1ccc(C(=O)OCC2(CO)C/C(=C\c3ccc([N+](=O)[O-])cc3)C(=O)O2)cc1` (centres unmarked) [L1-H6, (E)-{2-(Hydroxymethyl)-4-[(4-nitrophenyl)methylene]-5-oxo-2-2,3-dihydrofuryl}methyl 4-methoxybenzoate] belongs 2.7. With `CCCC(CCC)C(=O)OCC1(CO)C/C(=C\c2ccc(F)c(Cl)c2)C(=O)O1` (centres unmarked) [L2-B10, (E)-{4-[(3-Chloro-4-fluorophenyl)methylene]-2-(hydroxymethyl)-5-oxo-2-2,3-dihydrofuryl}methyl 2-propylpentanoate], the “Ratio Ki crude/Ki pure” value at PKCα (setting [3]) is 3.8. Consider `CCCCC(CC)C(=O)OCC1(CO)C/C(=C\c2ccc(N(C)C)cc2)C(=O)O1` (centres unmarked) [L1-E2, (E)-(4-{[4-(Dimethylamino)phenyl]methylene}-2-(hydroxymethyl)-5-oxo-2-2,3-dihydrofuryl)methyl 2-ethylhexanoate], for which the “Ratio Ki crude/Ki pure” value on PKCα (setting [2]) is listed as 7.4. With `CCCCC(CC)C(=O)OCC1(CO)C/C(=C\c2ccc(Cl)cc2)C(=O)O1` (centres unmarked) [L2-C8, (E)-{4-[(4-Chlorophenyl)methylene]-2-(hydroxymethyl)-5-oxo-2-2,3-dihydrofuryl}methyl 2-ethylhexanoate], the “Ratio Ki crude/Ki pure” value on PKCα (setting [3]) is given as 4.3. For the same compound, in the series with JB6 cells, the “transforming activity” value was “significant transforming activity”. Besides, the “AP-1 activation” value with AP-1 is on record as “able to induce AP-1 activation”. In the case of `CC(C)C(=O)OCC1(CO)C/C(=C/c2ccccc2C(F)(F)F)C(=O)O1` (centres unmarked) [L2-A1, (Z)-(2-(Hydroxymethyl)-5-oxo-4-{[2-(trifluoromethyl)phenyl]-methylene}-2-2,3-dihydrofuryl)methyl 2-methylpropanoate], the “Ratio Ki crude/Ki pure” value at PKCα (Library 2, pure sample = Z-isomer) is 0.51. In the case of `COc1ccc(/C=C2\CC(CO)(COC(=O)c3ccc(N(C)C)cc3)OC2=O)cc1` (centres unmarked) [L1-F5, (E)-{2-(Hydroxymethyl)-4-[(4-methoxyphenyl)methylene]-5-oxo-1-2,3-dihydrofuryl}methyl 4-(dimethylamino)benzoate], the “Ratio Ki crude/Ki pure” value at PKCα (setting [2]) turned out to be 7.5. Still for that read-out and setting: for `COc1ccc(/C=C2\CC(CO)(COC(=O)c3c(C)cc(C)cc3C)OC2=O)cc1` (centres unmarked) [L1-F11, (E)-{2-(Hydroxymethyl)-4-[(4-methoxyphenyl)methylene]-5-oxo-2-2,3-dihydrofuryl}methyl 2,4,6-trimethylbenzoate] the value was 32.0.

As to `CCCCC(/C=C1/CC(CO)(COC(=O)c2ccc(N(C)C)cc2)OC1=O)CC` (centres unmarked) [L1-B5, (Z)-[4-(2-Ethylhexylidene)-2-(hydroxymethyl)-5-oxo-2-2,3-dihydrofuryl]methyl 4-(dimethylamino)benzoate], the “Ratio Ki crude/Ki pure” value on PKCα (setting [4]) is listed as 3.4.

On to `COc1ccc(C(=O)OCC2(CO)C/C(=C\c3ccc(N(C)C)cc3)C(=O)O2)cc1` (centres unmarked) [L1-E6, (E)-(4-{[4-(Dimethylamino)phenyl]methylene}-2-(hydroxymethyl)-5-oxo-2-2,3-dihydrofuryl)methyl 4-methoxybenzoate], for which the “Ratio Ki crude/Ki pure” value at PKCα (setting [2]) stood at 8.7. Further, the “α-secretase activity (sAPPα) relative to untreated cells (100%)” value with α-secretase is on record as 177%. On to `COc1ccc(/C=C2\CC(CO)(COC(=O)c3c(C(C)C)cc(C(C)C)cc3C(C)C)OC2=O)cc1` (centres unmarked) [L1-F12, (E)-{2-(Hydroxymethyl)-4-[(4-methoxyphenyl)methylene]-5-oxo-2-2,3-dihydrofuryl}methyl 2,4,6-tris(methylethyl)benzoate], for which the “Ratio Ki crude/Ki pure” value on PKCα (setting [2]) is given as 24.6.

Regarding `CN(C)c1ccc(/C=C2\CC(CO)(COC(=O)c3ccc([N+](=O)[O-])cc3)OC2=O)cc1` (centres unmarked) [L1-E8, (E)-(4-{[4-(Dimethylamino)phenyl]methylene}-2-(hydroxymethyl)-5-oxo-2-2,3-dihydrofuryl)methyl 4-nitrobenzoate], at PKCα (setting [2]), the “Ratio Ki crude/Ki pure” value was found to be 5.8. Consider `CCCCCC/C=C1/CC(CO)(COC(=O)c2c(C(C)C)cc(C(C)C)cc2C(C)C)OC1=O` (centres unmarked) [L1-A12, (Z)-[4-Heptylidene-2-(hydroxymethyl)-5-oxo-2-2,3-dihydrofuryl]methyl 2,4,6-tris(methylethyl)benzoate], for which, on PKCα (setting [4]), the “Ratio Ki crude/Ki pure” value is recorded as 50.4. `COc1ccc(/C=C2\CC(CO)(COC(=O)c3ccc(OC)cc3)OC2=O)cc1` (centres unmarked) [L1-F6, (E)-{2-(Hydroxymethyl)-4-[(4-methoxyphenyl)methylene]-5-oxo-1-2,3-dihydrofuryl}methyl 4-methoxybenzoate]: the “Ratio Ki crude/Ki pure” value at PKCα (setting [2]) amounted to 2.6. Take `CCCCC(CC)C(=O)OCC1(CO)C/C(=C\c2ccc(F)c(Br)c2)C(=O)O1` (centres unmarked) [L2-C12, (E)-{4-[(3-Bromo-4-fluorophenyl)methylene]-2-(hydroxymethyl)-5-oxo-2-2,3-dihydrofuryl}methyl 2-ethylhexanoate]: the “Ratio Ki crude/Ki pure” value at PKCα (setting [3]) is reported as 2.9. The “translocation of PKC isozymes α, β, δ and ε” value in series [1] was “translocated very quickly”. Also, the “induction of cell motility” value with MCF-10A cells is “induced cell motility”. Consider “(E)-{4-[(3-Chloro-4-fluorophenyl)methylene]-2-(hydroxymethyl)-5-oxo-2-2,3-dihydrofuryl}methyl 2-propylpentanoate [L2-B11]”, for which the “Ratio Ki crude/Ki pure” value at PKCα (setting [3]) is on record as 6.3. The Ki on PKCα (read-out: Pure Sample Ki, Library 2 pure compound, E-isomer) came out at 3.38 ± 0.15 nM. As for `CC(C)(C)C(=O)OCC1(CO)C/C(=C\c2ccc(F)c(Cl)c2)C(=O)O1` (centres unmarked) [L2-F10, (E)-{4-[(3-Chloro-4-fluorophenyl)methylene]-2-(hydroxymethyl)-5-oxo-2-2,3-dihydrofuryl}methyl 2,2-dimethylpropanoate], the “Ratio Ki crude/Ki pure” value on PKCα (setting [3]) is 1.8.

As to `CCCCC(/C=C1/CC(CO)(COC(=O)c2ccc([N+](=O)[O-])cc2)OC1=O)CC` (centres unmarked) [L1-B8, (Z)-[4-(2-Ethylhexylidene)-2-(hydroxymethyl)-5-oxo-2-2,3-dihydrofuryl]methyl 4-nitrobenzoate], on PKCα (setting [4]), the “Ratio Ki crude/Ki pure” value is 1.4.

In the case of `CCC(C(=O)OCC1(CO)C/C(=C\c2ccc(-c3ccc(C(F)(F)F)cc3)cc2)C(=O)O1)c1ccccc1` (centres unmarked) [L2-D6, (E)-[2-(Hydroxymethyl)-5-oxo-4-({4-[4-(trifluoromethyl)phenyl]phenyl}methylene)-2-2,3-dihydrofuryl]methyl 2-phenylbutanoate], the “Ratio Ki crude/Ki pure” value on PKCα (setting [3]) is 5.8. In the series on MCF-10A cells, the “induction of cell motility” value is listed as “mimics L2-C12 in terms of inducing cell motility”. With `CCCC(CCC)C(=O)OCC1(CO)C/C(=C\c2ccc(F)cc2)C(=O)O1` (centres unmarked) [L2-B7, (E)-{4-[(4-Fluorophenyl)methylene]-2-(hydroxymethyl)-5-oxo-2-2,3-dihydrofuryl}methyl 2-propylpentanoate], at PKCα (setting [3]), the “Ratio Ki crude/Ki pure” value came out at 3.0. The “transforming activity” value in the series with JB6 cells was “minimal transforming properties”. In addition, the induction of apoptosis entry in the series on LNCaP cells was “induction of apoptosis”. Moreover, the “AP-1 activation” value with AP-1 is “very strong AP-1 transcription factor activation”. At PKCα, `CCCC(CCC)C(=O)OCC1(CO)C/C(=C\c2ccc(F)c(Br)c2)C(=O)O1` (centres unmarked) [L2-B12, (E)-{4-[(3-Bromo-4-fluorophenyl)methylene]-2-(hydroxymethyl)-5-oxo-2-2,3-dihydrofuryl}methyl 2-propylpentanoate] registered an inhibition constant Ki of around 2 nM. Besides, the “Ratio Ki crude/Ki pure” value at PKCα (setting [3]) was 3.0. Moreover, the “induction of cell motility” value with MCF-10A cells was “very weak effect on cell motility”.

For the origin of these results see article PMC2574997 (Journal of medicinal chemistry, 2008).
